An excerpt weighted towards active compounds, which were near 3.5% of everything screened.
RGS4 inh: inhibitors of human RGS4; HEK293 M3R/RGS4 inducible, Fluo-4 calcium flux; stronger effect = higher value; triggered by carbachol at its EC20; 310,000 compounds, 0.45% hits; P49798; B-score at 10 µM;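 active = B-score, a plate-corrected calcium signal, over three deviations above library mean, with baseline fluorescence within five deviations of library mean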;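 also: RGS4 expression induced by doxycycline in cells with stable M3 receptor; B-score is computed from the integrated fluorescence ratio over baseline after carbachol; higher B-score means a larger calcium signal and so more RGS4 inhibition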
Target sequence (P49798 whole entry, looked up): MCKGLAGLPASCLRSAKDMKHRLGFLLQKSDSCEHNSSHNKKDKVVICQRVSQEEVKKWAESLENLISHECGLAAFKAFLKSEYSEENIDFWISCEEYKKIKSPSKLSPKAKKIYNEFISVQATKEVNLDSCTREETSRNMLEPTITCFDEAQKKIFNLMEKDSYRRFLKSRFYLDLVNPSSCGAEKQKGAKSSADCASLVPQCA
MrgX1 antag: blocks BAM8-22 activation of human MrgX1 receptor. B-score at 10 µM. AID 588676. 310,000 compounds, 1.3% hits. MRGX1-HEK293 calcium flux, Fluo-4, BAM8-22 antagonism; stronger effect = lower value. Q96LB2;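 active = calcium-response B-score plate-corrected more than 3 library SD below zero, starting fluorescence within 5 deviations, no agonist response on first addition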;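 also: peak minus trough fluorescence over baseline after final BAM8-22 challenge near maximal dose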
Target sequence (Q96LB2 whole entry, looked up): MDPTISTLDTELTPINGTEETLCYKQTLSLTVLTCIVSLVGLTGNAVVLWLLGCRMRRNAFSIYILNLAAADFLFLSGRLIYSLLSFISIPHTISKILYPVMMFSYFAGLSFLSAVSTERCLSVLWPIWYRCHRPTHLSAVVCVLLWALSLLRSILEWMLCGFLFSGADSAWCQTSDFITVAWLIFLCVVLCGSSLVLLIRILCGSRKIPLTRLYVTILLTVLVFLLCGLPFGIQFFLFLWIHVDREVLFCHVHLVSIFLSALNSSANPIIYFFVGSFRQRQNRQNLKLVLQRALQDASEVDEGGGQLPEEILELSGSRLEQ
MrgX1 PAM: human MrgX1 positive allosteric modulation, primary screen; Q96LB2; 310,000 compounds, 0.63% hits; MrgX1-HEK293, Fluo-4 calcium flux, FDSS; stronger effect = higher value; B-score at 10 µM;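 active = plate-corrected calcium response at least 3 library SD above typical, normal starting fluorescence, not activating the receptor alone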;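 also: compound read alongside a low EC10 to EC30 dose of BAM8-22 agonist; peak minus trough fluorescence over baseline measured at the second addition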
MrgX1 agonist: agonists of human MrgX1 receptor | MrgX1-HEK293 cells, Fluo-4 calcium fluorescence, agonist mode; stronger effect = higher value | B-score at 10 µM | 310,000 compounds, 0.44% hits | AID 588627;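 active = calcium response B-score plate-corrected fluorescence ratio at least 3 library SD, with starting fluorescence B-score inside 5 SD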
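Test system: HEK293 cells stably expressing human MrgX1 receptor; amount: 15,000 cells per well; doses: compound delivered in addition one of three; times: overnight plating before 1 h dye loading; detection: Fluo-4 NW calcium-flux fluorescence, kinetic read; read-out basis: B-scored fluorescence response ratio; controls: positive and negative controls per plate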
RGS4 pot: potentiators or activators of RGS4; 310,000 compounds, 0.92% hits; HEK293 M3R/inducible RGS4, carbachol calcium flux Fluo4; stronger effect = lower value; B-score at 10 µM;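 active = B-score of the integrated calcium signal more than 4 SD below the library mean, with starting fluorescence not abnormally high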;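 also: negative B-score means reduced calcium response which marks RGS4 activation or potentiation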
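Assay system: HEK293 FlpIn-TREx cells, stable M3R, doxycycline-inducible RGS4 / Probe or stimulus: carbachol, ECmax concentration / Times: overnight RGS4 induction, 30 min dye load 37 °C, 20 min compound RT / Signal: kinetic calcium fluorescence imaging with Fluo4-AM dye, 2 µM / Measure: Agonist-evoked peak-minus-minimum fluorescence over baseline, integrated ratio, B score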
RGS4 block valid: RGS4 inhibitor validation. AID 492999. 1,700 compounds, 65% hits. HEK293 M3R/RGS4, carbachol calcium Fluo-4 fluorescence; carbachol added at its EC20; 0 = buffer wells, 100 = carbachol control. shares compounds with RGS4 inh. calcium response, % at 10 µM;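 active = duplicate-averaged calcium response above the buffer-only control mean plus 5 SD of those controls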;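 also: integrated fluorescence ratio F max minus min over baseline F0; higher response in RGS4-induced cells means RGS4 inhibition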
RGS4 uninduced: counter-screen for RGS4 inhibitors: effect in non-induced cells. HEK293 M3R non-induced, carbachol calcium Fluo-4; submaximal (EC20) carbachol stimulus; buffer wells 0%, carbachol control wells 100%. activity (percent), % at 10 µM. AID 493000. shares compounds with RGS4 inh. 1,900 compounds, 20% hits; call rule not given here;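 also: RGS4 induction absent so cells express M3R without RGS4; higher means more calcium signal and flags a non-specific hit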
RGS4 inh ctr2: second counter-screen for RGS4 inhibitors: non-induced cells without carbachol. calcium response (agonist-mode artifact), % at 10 µM. shares compounds with RGS4 inh. HEK293 M3R/RGS4 non-induced, Fluo-4 calcium, no carbachol; normalised: buffer wells 0%, carbachol wells 100%. 1,900 compounds, 22% hits;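 active = duplicate-averaged calcium rise in uninduced cells above buffer wells' mean plus 5 SD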
MrgX1 ag reconf: reconfirmed activator of human MrgX1 receptor signaling | activation, % at 10 µM | MrgX1-HEK293, Fluo-4 calcium fluorescence, FDSS | AID 602412 | 600 compounds, 78% hits | shares compounds with MrgX1 agonist;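 active = calcium signal rise, corrected for plate position, at least 3 library SD high, with starting brightness within 5 such deviations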
HEK293 Ca flux: MrgX1 antagonist counter-screen hit in parental HEK293 cells | Fluo-4 calcium fluorescence, FDSS | fluorescence ratio F(max-min)/F0 at 10 µM | 4,000 compounds, 2% hits | shares compounds with MrgX1 antag | AID 624111;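 active = duplicate-averaged calcium fluorescence ratio at least three times the standard deviation of buffer wells, a nonspecific response in parental cells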
HEK293 Ca counter: activity in parental HEK293 cells without MrgX1; shares compounds with MrgX1 antag; parental HEK293 calcium flux, Fluo-4 fluorescence ratio; stronger effect = higher value; fluorescence ratio F(max-min)/F0 at 10 µM; 4,000 compounds, 0.4% hits;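 active = calcium fluorescence ratio, averaged over duplicates, at least 3 SD of the buffer-well ratio, meaning a nonspecific response in receptor-free cells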;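 also: untransfected parental HEK293 lacking MrgX1 used as counterscreen for MrgX1 allosteric activators; fluorescence change taken during the second addition on a kinetic imager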
HEK293 Ca cntr2: MrgX1 activator counter-screen hit in parental HEK293 cells | AID 624115 | Fluo-4 calcium fluorescence (FDSS); stronger effect = higher value | shares compounds with MrgX1 antag | 4,000 compounds, 8.7% hits | fluorescence ratio F(max-min)/F0 at 10 µM;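 active = calcium fluorescence ratio at least three times the spread of buffer wells, meaning a non-specific response in parental cells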
Hits are given with their value; n = inactive; x = not tested or not shown.

SMILES	RGS4 inh	MrgX1 antag	MrgX1 PAM	MrgX1 agonist	RGS4 pot	RGS4 block valid	RGS4 uninduced	RGS4 inh ctr2	others
COc1ccc(S(=O)(=O)N2CC3CC(C2)c2cccc(=O)n2C3)cc1 (stereo unspecified)	n	n	n	n	n	x	x	x
CCCC12CN3CCN(CC(C3)/C1=N\NC(=O)c1ccncc1)C2	n	n	n	n	n	x	x	x
CCc1c(-c2ccccc2)nc2ccccc2c1C(=O)N1CCC2(CC1)OCCO2	n	n	n	n	n	x	x	x
CCOC(=O)c1c(-n2c(C)cc(/C=C3/C(=O)NC(=O)N(CC)C3=O)c2C)sc2c1CCCC2	n	n	n	n	n	x	x	x
O=C1/C(=C\c2ccc(Cl)cc2Cl)N2CCC1CC2	7.7	n	n	n	n	6.5%	n	n
C=CCN(CC#CCOc1ccccc1OC)CC=C	n	n	n	n	n	x	x	x
N#CC(C#N)=NNc1ccc(-n2ccc(C(F)(F)F)n2)cc1	n	n	n	n	n	x	x	x
NC1=Nc2ccccc2Oc2ccccc21	n	n	n	55	n	x	x	x	MrgX1 ag reconf=226%;HEK293 Ca flux=n;HEK293 Ca counter=n;HEK293 Ca cntr2=n
O=C1CCCN1CC#CCN1CCCC1	n	n	n	52	n	x	x	x	MrgX1 ag reconf=226%;HEK293 Ca flux=n;HEK293 Ca counter=n;HEK293 Ca cntr2=49
CC(C)(C)c1ccc(O)c(N=Cc2c(O)ccc3ccccc23)c1	n	n	n	56	n	x	x	x	MrgX1 ag reconf=115%;HEK293 Ca flux=n;HEK293 Ca counter=n;HEK293 Ca cntr2=46
CCN1CCN(Cc2ccc(OC(F)(F)F)cc2)CC1	n	n	n	n	n	x	x	x
CCOC(=O)C1CCN(Cc2ccc(Cl)nc2)CC1	5.52	n	n	n	n	9.5%	30.0%	n
CCc1cc2c(s1)N(CC(=O)OC)C(=O)CN=C2c1ccccc1OC	n	n	n	n	n	x	x	x
CC(C)C12CN3CC(C(C)C)(CN(C1)C3c1cccnc1)C2=O (stereo unspecified)	n	n	n	n	n	x	x	x
O=c1[nH]c(=O)n(CCC2=CCCCC2)c(O)c1/C=N/Nc1ccccc1	n	n	n	n	n	x	x	x
COc1cc2c(cc1O)C[C@H]1c3c(cc(O)c(OC)c3-2)CCN1C	x	n	n	n	x	x	x	x
Cc1cc(C)cc(N2C(=O)NC(=O)/C(=C\C=C\c3ccco3)C2=O)c1	23	n	n	n	n	59%	80%	36%
CN1C(=O)NC(=O)/C(=C\C=C\c2ccccc2[N+](=O)[O-])C1=O	6.6	n	n	n	n	16%	n	10%
CCOC(=O)C1CCN(C(C)C(=O)c2c[nH]c3ccccc23)CC1 (stereo unspecified)	n	n	n	n	n	x	x	x
Cc1ccc(N2C(=O)NC(=O)/C(=C/c3cnn(-c4ccc(C)cc4)c3)C2=O)cc1	4.8	n	n	n	n	10%	n	n
C[C@H]1CCC[C@H](O)CCCCCc2cc(O)cc(O)c2C(=O)O1	n	n	n	n	n	x	x	x
O=C1NC(=O)N(c2ccccc2)C(=O)/C1=C\C=C\c1ccccc1	16	n	n	n	n	114%	31%	24%
Cc1cccc(-n2c(O)c(/C=C/C=Nc3ccccc3)c(=O)[nH]c2=O)c1	n	n	n	n	n	x	x	x
Cc1ccc(NP(=O)(Oc2ccccc2F)Oc2ccccc2F)cc1C	n	n	n	n	n	x	x	x
CN(C)c1ccc(/C=C/C=C2/C(=O)NC(=O)N(c3ccccc3)C2=O)cc1	n	x	x	x	n	x	x	x
SMILES	RGS4 inh	MrgX1 antag	MrgX1 PAM	MrgX1 agonist	RGS4 pot	RGS4 block valid	RGS4 uninduced	RGS4 inh ctr2	others
CSc1ncc(/C=C2/C(=O)NC(=O)N(c3ccc(C)cc3)C2=O)cn1	n	n	n	n	n	x	x	x
O=c1[nH]c(=O)n(CCC2=CCCCC2)c(O)c1/C=N/Nc1cccc2ccccc12	5.7	n	n	n	n	9.0%	n	n
CN1C(=O)C(=Cc2ccc(-c3cccc(Cl)c3)o2)C(=O)N(C)C1=O	5	n	n	n	n	22.0%	34.0%	52.5%
CN1C(=O)/C(=C\c2ccc(Br)s2)C(=O)NC1=S	19	n	n	n	n	5.5%	n	n
O=C1NC(=O)C(=Cc2ccc(-c3ccc(F)cc3O)o2)C(=O)N1	40	n	n	n	n	74%	32%	10%
CN1C(=O)C(=Cc2ccc(Sc3ccccc3)o2)C(=O)N(C)C1=O	27	n	n	n	n	23%	n	210%
O=C1/C(=C\c2cc3c(cc2Cl)OCO3)N2CCC1CC2	n	n	n	n	n	x	x	x
CCCCn1c(O)c(/C=N/NC(=O)c2ccncc2)c(=O)[nH]c1=O	n	n	n	n	n	x	x	x
CN1C(=O)/C(=C/C=C/c2ccco2)C(=O)NC1=S	n	n	n	n	n	x	x	x
C[C@H]1CCC[C@@H](O)CCC/C=C/c2cc(O)cc(O)c2C(=O)O1	n	n	n	31	n	x	x	x	MrgX1 ag reconf=176%;HEK293 Ca flux=n;HEK293 Ca counter=n;HEK293 Ca cntr2=n
CCCc1[nH]nc2c1C1(C(=O)N(Cc3ccccc3)c3ccccc31)C(C(=O)OC)=C(N)O2 (stereo unspecified)	5.9	n	n	n	n	19%	30%	n
O=C1NC(=O)C(=Cc2ccc(-c3ccc(S(=O)(=O)N4CCOCC4)cc3)o2)C(=O)N1	n	n	n	n	n	x	x	x
Cc1ccc2c(c1)=NC(=O)/C(=C/c1c(O)[nH]c(=O)[nH]c1=O)C=2	n	n	n	n	n	x	n	n
Cc1cccc(NP(=O)(Oc2ccccc2F)Oc2ccccc2F)c1C	4.9	n	n	n	n	n	n	n
